Laboratory results from ChEMBL document CHEMBL3259745, “Identification of trisubstituted-pyrazol carboxamide analogs as novel and potent antagonists of farnesoid X receptor” (Bioorg Med Chem, 2014).
pIC50: −log10 of the molar value. One block for each compound: values may come before it. Calls of active or inactive are those of the source. The calls are words filed in the database; no cut-off is given here.

Legend:
[1] = target: T1, Bile acid receptor (Homo sapiens) (UniProt Q96RI1); experiment: Agonist activity at FXR (unknown origin) expressed in HEK293T cells after 16 hrs by beta-lactamase reporter gene assay relative to control; assay type: cell-based; details: HEK-293T
T1 sequence (whole entry): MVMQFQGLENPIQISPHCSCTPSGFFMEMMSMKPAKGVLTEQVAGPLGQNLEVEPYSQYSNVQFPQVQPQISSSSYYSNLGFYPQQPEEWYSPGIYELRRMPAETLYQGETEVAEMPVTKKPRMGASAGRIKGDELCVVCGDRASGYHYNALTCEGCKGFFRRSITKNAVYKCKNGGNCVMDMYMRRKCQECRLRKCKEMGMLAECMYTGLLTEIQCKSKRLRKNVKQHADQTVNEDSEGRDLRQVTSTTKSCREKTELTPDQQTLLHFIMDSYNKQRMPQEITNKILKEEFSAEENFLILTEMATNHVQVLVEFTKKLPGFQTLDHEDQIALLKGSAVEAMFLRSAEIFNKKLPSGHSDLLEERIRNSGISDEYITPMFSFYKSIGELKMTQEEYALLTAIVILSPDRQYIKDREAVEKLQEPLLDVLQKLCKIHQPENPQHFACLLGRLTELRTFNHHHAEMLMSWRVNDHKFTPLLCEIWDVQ

[2] = target: T1, Bile acid receptor (Homo sapiens); experiment: Inhibition of GW4064-induced transactivation of FXR (unknown origin) expressed in HEK293T cells at 20 uM after 16 hrs by beta-lactamase reporter gene assay relative to control; assay type: cell-based; details: HEK-293T
[3] = target: T1, Bile acid receptor (Homo sapiens); experiment: Antagonist activity at human GST-tagged FXR at 1.5 uM after 20 mins by TR-FRET assay relative to control
[4] = Cytotoxicity against HEK293T cells expressing FXR and beta-lactamase genes assessed as inhibition of cell viability at 4.4 uM after 16 hrs by CellTiter-Glo luminescent assay relative to control; assay type: cell-based, HEK-293T; details: human, read-out: INH
Method in brief: (§1)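 Viability run alongside the agonist assay in the same GeneBLAzer FXR HEK 293T cells: 20,000 cells/well in phenol red-free DMEM with 2% charcoal/dextran-treated FBS, 0.5% DMSO, 16 h at 37°C. Cooled 20 min, then CellTiter-Glo added for 20 min in dark; luminescence read.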

[5] = target: T1, Bile acid receptor (Homo sapiens); experiment: Inhibition of GW4064-induced transactivation of FXR (unknown origin) expressed in HEK293T cells at 40 uM after 16 hrs by beta-lactamase reporter gene assay relative to control; assay type: cell-based; details: HEK-293T
[6] = target: T1, Bile acid receptor (Homo sapiens); experiment: Agonist activity at human FXR
[7] = Cytotoxicity against HEK293T cells expressing FXR and beta-lactamase genes assessed as inhibition of cell viability at 40 uM after 16 hrs by CellTiter-Glo luminescent assay relative to control; assay type: cell-based, HEK-293T; details: human, read-out: INH; method in brief: as §1
[8] = target: T1, Bile acid receptor (Homo sapiens); experiment: Antagonist activity at human GST-tagged FXR at 1.48 uM after 20 mins by TR-FRET assay relative to control
[9] = target: T1, Bile acid receptor (Homo sapiens); experiment: Ratio of E16 IC50 to compound IC50 for human GST-tagged FXR after 20 mins by TR-FRET assay
[10] = target: T1, Bile acid receptor (Homo sapiens); experiment: Ratio of E16 IC50 to compound IC50 for transactivation of FXR (unknown origin) expressed in HEK293T cells after 16 hrs by beta-lactamase reporter gene assay; assay type: cell-based; details: HEK-293T
[11] = target: T1, Bile acid receptor (Homo sapiens); experiment: Antagonist activity at human GST-tagged FXR at 164 nM after 20 mins by TR-FRET assay relative to control
[12] = target: T2, Bile acid receptor (Homo sapiens, UniProt Q96RI1); experiment: Antagonist activity at human GST-tagged FXR after 20 mins by TR-FRET assay
T2 sequence (Q96RI1 whole entry): T1 sequence (whole entry)

[13] = target: T1, Bile acid receptor (Homo sapiens); details: 4.44 uM
[14] = target: T2, Bile acid receptor; experiment: Inhibition of GW4064-induced transactivation of FXR (unknown origin) expressed in HEK293T cells after 16 hrs by beta-lactamase reporter gene assay; assay type: cell-based, HEK-293T
[15] = target: T1, Bile acid receptor (Homo sapiens); experiment: Antagonist activity at human GST-tagged FXR at 13.3 uM after 20 mins by TR-FRET assay relative to control
[16] = target: T1, Bile acid receptor (Homo sapiens); experiment: Inhibition of GW4064-induced transactivation of FXR (unknown origin) expressed in HEK293T cells at 1 uM after 16 hrs by beta-lactamase reporter gene assay relative to control; assay type: cell-based; details: HEK-293T
[17] = target: T1, Bile acid receptor (Homo sapiens); experiment: Antagonist activity at human GST-tagged FXR at 40 uM after 20 mins by TR-FRET assay relative to control
[18] = Cytotoxicity against HEK293T cells expressing FXR and beta-lactamase genes assessed as inhibition of cell viability at 13.3 uM after 16 hrs by CellTiter-Glo luminescent assay relative to control; assay type: cell-based, HEK-293T; details: human, read-out: INH; method in brief: as §1
[19] = target: T1, Bile acid receptor (Homo sapiens); experiment: Antagonist activity at human GST-tagged FXR at […] nM after 20 mins by TR-FRET assay relative to control

Structure (SMILES): CCCCn1cc(C(=O)Nc2ccc(C)c(S(=O)(=O)N3CCOCC3)c2)c(-c2ccc(C)cc2)n1
Activity [1]: inactive
inhibition [2]: 97.9%
inhibition [3]: 130%
cytotoxicity at 16 h, 4.4 µM [4]: 10.3%

Structure (SMILES): CCN(CC)S(=O)(=O)c1cc(NC(=O)c2cnn(-c3cccnc3)c2)ccc1C
inhibition [5]: 24%
Activity [6]: inactive
cytotoxicity at 16 h, 40 µM [7]: 10.3%
inhibition [8]: 23%

Structure (SMILES): COc1cccc(Cn2cc(C(=O)Nc3ccc(C)c(S(=O)(=O)N4CCOCC4)c3)c(-c3ccc(C)cc3)n2)c1
Activity [1]: inactive
inhibition [5]: 98.9%
Ratio IC50 [9]: 5.26
Ratio IC50 [10]: 4.59
inhibition [11]: 130%
cytotoxicity at 16 h, 40 µM [7]: < 5%

Structure (SMILES): O=C(Nc1cccc(S(=O)(=O)N2CCOCC2)c1)c1cn(-c2ccccc2)nc1-c1cccnc1
pIC50 [12]: 5.89
inhibition [5]: 82.3%
inhibition [13]: 90.4%
pIC50 [14]: 4.97
Activity [6]: inactive
cytotoxicity at 16 h, 40 µM [7]: < 5%

Structure (SMILES): COc1cccc(Cn2cc(C(=O)N(C)c3ccc(C)c(S(=O)(=O)N4CCOCC4)c3)c(C(C)C)n2)c1
Activity [1]: inactive
inhibition [17]: 80.3%
inhibition [2]: 2.4%
inhibition [16]: inactive
cytotoxicity at 16 h, 40 µM [7]: 13.5%

Structure (SMILES): Cc1ccc(-c2nn(-c3nc4ccccc4s3)cc2C(=O)Nc2ccc(C)c(S(=O)(=O)N3CCOCC3)c2)cc1
Activity [1]: inactive
inhibition [5]: 79.1%
Ratio IC50 [9]: 3
inhibition [11]: 102%
cytotoxicity at 16 h, 13.3 µM [18]: 11.5%

Structure (SMILES): Cc1ccc(-c2nn(Cc3ccc4ccccc4c3)cc2C(=O)Nc2ccc(C)c(S(=O)(=O)N3CCOCC3)c2)cc1
Activity [1]: inactive
inhibition [5]: 84.4%
inhibition [11]: 97.8%
cytotoxicity at 16 h, 4.4 µM [4]: 7.9%

Now from value to compound, other results behind:

Activity [1]: inactive
inhibition [5]: 100%
inhibition [3]: 105%
Structure (SMILES): Cc1ccc(-c2nn(CC3CC3)cc2C(=O)Nc2ccc(C)c(S(=O)(=O)N3CCOCC3)c2)cc1
cytotoxicity at 16 h, 40 µM [7]: < 5%

Activity [1]: inactive
inhibition [5]: 97.8%
inhibition [15]: 150%
Structure (SMILES): COc1cccc(-c2nn(C(C)C)cc2C(=O)Nc2ccc(C)c(S(=O)(=O)N3CCOCC3)c2)c1
cytotoxicity at 16 h, 4.4 µM [4]: 10.8%

Activity [1]: inactive
inhibition [5]: 3.1%
inhibition [16]: inactive
inhibition [8]: 39.8%
Structure (SMILES): COc1cccc(Cn2cc(CNc3ccc(C)c(S(=O)(=O)N4CCOCC4)c3)c(-c3cccc(OC)c3)n2)c1
cytotoxicity at 16 h, 40 µM [7]: < 5%

inhibition [5]: 27%
inhibition [19]: 11.6%
Activity [6]: inactive
Structure (SMILES): COc1ccc(-c2nn(-c3ccccc3)cc2C(=O)Nc2cc(S(=O)(=O)N3CCOCC3)ccc2N2CCOCC2)cc1
cytotoxicity at 16 h, 40 µM [7]: < 5%
